The record followed here is ChEMBL document CHEMBL4196022, “Alkynyl-containing phenylthiazoles: Systemically active antibacterial agents effective against methicillin-resistant Staphylococcus aureus (MRSA)” (Eur J Med Chem, 2018).

In brackets after ≈: the same amount, converted by molar mass.

The subject of series [1] is Staphylococcus aureus. The experiment in a line: Bactericidal activity against methicillin-resistant Staphylococcus aureus USA300 up to 18 hrs by broth microdilution assay. Type of series: functional. To be noted: USA300, 18 h, read-out: MBC99.9.
The test system of series [2] is Staphylococcus aureus. Briefly: Ratio of MBC to MIC for methicillin-resistant Staphylococcus aureus USA300. Type of series: functional. An outline of the steps:
(§1)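 MBC/MIC ratio. […] MBC by plating no-growth wells onto tryptic soy agar at 37 °C for at least 18 h; taken as the concentration giving 99.9% growth inhibition.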

Series [3] deals with Staphylococcus aureus. Briefly: Antibacterial activity against methicillin-resistant Staphylococcus aureus USA300 after 20 hrs by broth microdilution assay. Type of series: functional. To be noted: USA300, 20 h. Put shortly: (§2)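 Broth microdilution per CLSI in cation-adjusted Mueller Hinton broth. Compounds serially diluted, in triplicate. Incubation at 37 °C for at least 20 hours. MIC taken as the lowest concentration with no visible bacterial growth.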
A general note: In broth dilution the organism is exposed to a series of concentrations in liquid medium.

The test system of series [4] is Staphylococcus aureus. The experiment in a line: Bactericidal activity against methicillin-resistant Staphylococcus aureus NRS119 up to 18 hrs by broth microdilution assay. Type of series: functional. To be noted: NRS119, 18 h, read-out: MBC99.9.
Series [5] deals with Staphylococcus aureus. The experiment in a line: Bactericidal activity against methicillin resistant vancomycin-resistant Staphylococcus aureus VRS12 up to 18 hrs by broth microdilution assay. It counts as functional. To be noted: VRS12, 18 h, read-out: MBC99.9. An outline of the steps:
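MBC set up from the MIC plates. Aliquots from wells with no growth spotted onto tryptic soy agar and incubated at 37 °C for at least 18 hours. MBC taken as the lowest concentration giving 99.9% inhibition of bacterial growth.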

Series [6] has as its system Staphylococcus aureus. The experiment in a line: Antibacterial activity against methicillin-resistant Staphylococcus aureus NRS107 after 20 hrs by broth microdilution assay. Type of series: functional. Conditions: NRS107, 20 h. Put shortly:
as §2

The test system of series [7] is Staphylococcus aureus. Briefly: Bactericidal activity against methicillin resistant vancomycin-resistant Staphylococcus aureus VRS10 up to 18 hrs by broth microdilution assay. It counts as functional. Conditions: VRS10, 18 h, read-out: MBC99.9.
Series [8] relates to Staphylococcus aureus. Briefly: Bactericidal activity against methicillin resistant vancomycin-resistant Staphylococcus aureus VRS11a up to 18 hrs by broth microdilution assay. It counts as functional. To be noted: read-out: MBC99.9.
In series [9] the test system is Staphylococcus aureus. The experiment in a line: Potency index, ratio of vancomycin MIC to compound MIC for antibacterial activity against vancomycin-resistant Staphylococcus aureus VRS11a. Type of series: functional.
Series [10] relates to Staphylococcus aureus. Briefly: Ratio of MBC to MIC for vancomycin-resistant Staphylococcus aureus VRS12. Type of series: functional. An outline of the steps:
as §1

Series [11] concerns Staphylococcus aureus. Briefly: Potency index, ratio of vancomycin MIC to compound MIC for antibacterial activity against vancomycin-resistant Staphylococcus aureus VRS12. It counts as functional.
Series [12] has as its system Staphylococcus aureus. The experiment in a line: Ratio of MBC to MIC for methicillin-resistant Staphylococcus aureus NRS107. It counts as functional. An outline of the steps: as §1
The test system of series [13] is Staphylococcus aureus. The experiment in a line: Bactericidal activity against methicillin-resistant Staphylococcus aureus NRS107 up to 18 hrs by broth microdilution assay. Type of series: functional. Conditions: NRS107, 18 h, read-out: MBC99.9.
Series [14] concerns Staphylococcus aureus. The experiment in a line: Antibacterial activity against methicillin-resistant Staphylococcus aureus NRS119 after 20 hrs by broth microdilution assay. It counts as functional. To be noted: NRS119, 20 h. Put shortly:
as §2

The subject of series [15] is Staphylococcus aureus. The experiment in a line: Antibacterial activity against vancomycin-resistant Staphylococcus aureus VRS12 after 20 hrs by broth microdilution assay. It counts as functional. Conditions: VRS12, 20 h. An outline of the steps: as §2
The test system of series [16] is Staphylococcus aureus. Briefly: Antibacterial activity against vancomycin-resistant Staphylococcus aureus VRS10 after 20 hrs by broth microdilution assay. Type of series: functional. Conditions: VRS10, 20 h. An outline of the steps:
as §2

In series [17] the test system is Staphylococcus aureus. Briefly: Ratio of MBC to MIC for vancomycin-resistant Staphylococcus aureus VRS10. Type of series: functional. An outline of the steps: as §1
In series [18] the test system is Staphylococcus aureus. Briefly: Ratio of MBC to MIC for vancomycin-resistant Staphylococcus aureus VRS11a. It counts as functional. Put shortly:
as §1

In series [19] the test system is Staphylococcus aureus. The experiment in a line: Ratio of MBC to MIC for methicillin-resistant Staphylococcus aureus NRS123 (USA400). It counts as functional. An outline of the steps: as §1
Series [20] concerns Staphylococcus aureus. The experiment in a line: Potency index, ratio of vancomycin MIC to compound MIC for antibacterial activity against vancomycin-resistant Staphylococcus aureus VRS10. Type of series: functional.
Series [21] deals with Staphylococcus aureus. Briefly: Ratio of MBC to MIC for methicillin-resistant Staphylococcus aureus NRS119. Type of series: functional. An outline of the steps:
as §1

Series [22] deals with Staphylococcus aureus. Briefly: Antibacterial activity against methicillin-resistant Staphylococcus aureus NRS123 (USA400) after 20 hrs by broth microdilution assay. It counts as functional. An outline of the steps: as §2
Series [23] relates to Staphylococcus aureus. The experiment in a line: Antibacterial activity against vancomycin-resistant Staphylococcus aureus VRS11a after 20 hrs by broth microdilution assay. Type of series: functional. An outline of the steps:
as §2

The test system of series [24] is Staphylococcus aureus. The experiment in a line: Bactericidal activity against methicillin resistant Staphylococcus aureus NRS123 (USA400) up to 18 hrs by broth microdilution assay. To be noted: read-out: MBC99.9. Type of series: functional.
A short description of series [25]: Selectivity index, ratio of toxic concentration for human HRT18 cells to MIC for methicillin-resistant Staphylococcus aureus. Type of series: toxicity. To be noted: read-out: Selectivity Index.
For a further series, the system named is HRT-18 cell line. Briefly: Cytotoxicity against human HRT18 cells assessed as reduction in cell viability up to 32 ug/ml after 2 hrs by MTS assay. It counts as cell-based. Conditions: hrt-18, 2 h. On the technique in general: Tetrazolium dyes change colour on reduction, which living cells bring about.

For the compound `C/C(=N\NC1=NCCN1)c1sc(-c2ccc(C#CC(C)(C)N)cc2)nc1C`, the MBC with Staphylococcus aureus [1] is over 64 µg/mL. In addition, the Ratio result with Staphylococcus aureus [2] is on record as “<=3”. For the same compound, the MIC (commonly the least concentration at which growth counts as inhibited) against Staphylococcus aureus [3] was over 64 µg/mL.

Consider `C/C(=N\NC1=NCCN1)c1sc(-c2ccc(C#Cc3ccccc3)cc2)nc1C`, for which the MBC in the series with Staphylococcus aureus [1] stood at 16 µg/mL (≈ 40 µM). Moreover, the Ratio entry in the series on Staphylococcus aureus [2] is “<=3”. Also, in the series on Staphylococcus aureus [3], the MIC came out at 8 µg/mL (≈ 20 µM).

With `C/C(=N\NC(=N)N)c1sc(-c2ccc(C#CCC3CCCC3)cc2)nc1C`, the MBC in the series with Staphylococcus aureus [1] turned out to be 4 µg/mL (≈ 10.5 µM); in the series on Staphylococcus aureus [4], 4 µg/mL (≈ 10.5 µM); in the series on Staphylococcus aureus [5], 2 µg/mL (≈ 5.27 µM); with Staphylococcus aureus [7] it was 4 µg/mL (≈ 10.5 µM); in the series on Staphylococcus aureus [8], 4 µg/mL (≈ 10.5 µM); in the series on Staphylococcus aureus [13], 4 µg/mL (≈ 10.5 µM). The MBC in the series with Staphylococcus aureus [24] is 2 µg/mL (≈ 5.27 µM). The Ratio result is given as “<=3” in the series on Staphylococcus aureus [2]; over 100 in the series on Staphylococcus aureus [9]; “<=3” in the series on Staphylococcus aureus [10]; over 100 in the series with Staphylococcus aureus [11]; “<=3” with Staphylococcus aureus [12]; “<=3” with Staphylococcus aureus [17]. Besides, the Ratio result with Staphylococcus aureus [18] is “<=3”; in the series with Staphylococcus aureus [19], “<=3”; in the series with Staphylococcus aureus [20], over 100; in the series with Staphylococcus aureus [21] it was “<=3”. The MIC against Staphylococcus aureus [6] amounted to 2 µg/mL (≈ 5.27 µM); in the series with Staphylococcus aureus [3] it was 4 µg/mL (≈ 10.5 µM); against Staphylococcus aureus [14], 4 µg/mL (≈ 10.5 µM); against Staphylococcus aureus [15], 2 µg/mL (≈ 5.27 µM); against Staphylococcus aureus [16] it was 2 µg/mL (≈ 5.27 µM); with Staphylococcus aureus [22], 2 µg/mL (≈ 5.27 µM). 4 µg/mL (≈ 10.5 µM) was the least that counted as inhibitory against Staphylococcus aureus [23] (MIC).

Take `CCCC#Cc1ccc(-c2nc(C)c(/C(C)=N/NC3=NCCN3)s2)cc1`: the MBC with Staphylococcus aureus [1] is over 64 µg/mL. Also, in the series on Staphylococcus aureus [2], the Ratio entry is “<=3”. In the series on Staphylococcus aureus [3], this compound returned an MIC of over 64 µg/mL.

As to `CCCCCCC#Cc1ccc(-c2nc(C)c(/C(C)=N/NC3=NCCN3)s2)cc1`, the MBC in the series on Staphylococcus aureus [1] stood at 16 µg/mL (≈ 39.3 µM). In the series with Staphylococcus aureus [2], the Ratio result is “<=3”. For the same compound, in the series with Staphylococcus aureus [3], the MIC came to 8 µg/mL (≈ 19.6 µM).

For the compound `C/C(=N\NC1=NCCN1)c1sc(-c2ccc(C#CC(C)(C)C)cc2)nc1C`, the MBC turned out to be 4 µg/mL (≈ 10.5 µM) with Staphylococcus aureus [1]; 2 µg/mL (≈ 5.27 µM) in the series on Staphylococcus aureus [4]; 8 µg/mL (≈ 21.1 µM) in the series on Staphylococcus aureus [5]; 4 µg/mL (≈ 10.5 µM) in the series with Staphylococcus aureus [7]; 4 µg/mL (≈ 10.5 µM) with Staphylococcus aureus [8]; 4 µg/mL (≈ 10.5 µM) in the series on Staphylococcus aureus [13]. Further, the MBC in the series with Staphylococcus aureus [24] stood at 16 µg/mL (≈ 42.2 µM). The selectivity ratio in series [25] was 7 to 31. The Ratio entry in the series with Staphylococcus aureus [2] was “<=3”; with Staphylococcus aureus [9], over 100; in the series on Staphylococcus aureus [10], “<=3”; in the series with Staphylococcus aureus [11], 4; in the series on Staphylococcus aureus [12], “<=3”; with Staphylococcus aureus [17], “<=3”. Also, the Ratio entry in the series on Staphylococcus aureus [18] is “<=3”; with Staphylococcus aureus [19] (read-out: Ratio) it was 4; with Staphylococcus aureus [20], over 100; with Staphylococcus aureus [21] it was “<=3”. For the same compound, the MIC with Staphylococcus aureus [6] was found to be 2 µg/mL (≈ 5.27 µM); with Staphylococcus aureus [3], 2 µg/mL (≈ 5.27 µM); with Staphylococcus aureus [14] it was 2 µg/mL (≈ 5.27 µM); in the series on Staphylococcus aureus [15] it was 4 µg/mL (≈ 10.5 µM); against Staphylococcus aureus [16], 4 µg/mL (≈ 10.5 µM); with Staphylococcus aureus [22], 4 µg/mL (≈ 10.5 µM). This compound also showed an MIC against Staphylococcus aureus [23] of 4 µg/mL (≈ 10.5 µM). In the series with HRT-18 cell line, the Activity result is recorded as “Non-Toxic”.
